Data set [1] relates to Ebolavirus. The data set can be described thus: Antiviral activity against eGFP-positive VSV-G pseudotyped EBOV infected in human U2OS cells assessed as reduction in virus entry cells pre-incubed with compound for 1 hr followed by viral infection and measured after 12 to 14 hrs by fluorescence microscopic analysis. As to conditions: Orthoebolavirus; call rule not given here. The data set is classed as functional, organism-based.

A short description of data set [2]: cells. The data set is classed as cell-based, Ebolavirus, HEK293T. As to conditions: Orthoebolavirus, Mayinga, HEK-293T.
Data set [3] relates to HEK-293T. Nature of the data set: (§1) Cytotoxicity against human HEK293T cells incubated for 48 hrs by MTT assay. The data set is classed as cell-based. As to conditions: hek-293t, 48 h. In short, it runs like this:
(§2)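 HEK293T cells at 10⁵ cells/ml were added to two-fold compound dilutions in 10% DMEM and incubated 48 h at 37 °C, 5% CO2. MTT (5 mg/ml stock in PBS, 1/10 volume) was added for 2 h, and formazan was dissolved in DMSO before reading optical density. Each concentration was run in triplicate. CC50 was the concentration giving 50% cell death, or halving OD versus control.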

Data set [4] deals with Vero. Nature of the data set: (§3) Cytotoxicity against African green monkey Vero cells assessed as reduction in cell survival incubated for 10 days by neutral red dye based colorimetric analysis. The conditions noted are these: chlorocebus sabaeus, vero, 240 h; time 10 day. In short, it runs like this:
(§4)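 Confluent Vero monolayers received six concentrations from 3-fold serial dilutions in DMEM of DMSO-dissolved compound, plus medium without virus. After 10 days at 37 °C, 5% CO2, cells were stained with neutral red and read at 490 nm. CC50 came from a 4-parameter fit, with at least 3 analyses per compound.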

For data set [5], the system named is Marburgvirus. The data set can be described thus: Antiviral activity against MARV Popp infected in African green monkey Vero cells assessed as inhibition of viral infection by measuring reduction in virus-induced cytotoxicity incubated for 10 days by neutral red dye based colorimetric analysis. The data set is classed as functional, organism-based.
The subject of data set [6] is Zaire ebolavirus. The data set can be described thus: Antiviral activity against Zaire ebolavirus infected in African green monkey Vero cells assessed as inhibition of viral infection by measuring […] incubated for 10 days by neutral red dye based colorimetric analysis. The data set is classed as functional, organism-based.
Data set [7] deals with Influenza A virus. The data set can be described thus: Antiviral activity against Influenza A virus (H1N1). The data set is classed as functional, organism-based.
The subject of data set [8] is Ebolavirus. Nature of the data set: Antiviral activity against VSV-G pseudotyped EBOV infected in human HeLa cells. The data set is classed as functional, organism-based. The conditions noted are these: Orthoebolavirus.
Data set [9] deals with Marburgvirus. The data set can be described thus: Antiviral activity against VSV-G pseudotyped MARV infected in human HeLa cells. The data set is classed as functional, organism-based. As to conditions: Orthomarburgvirus.
The nature of data set [10]: cells. The conditions noted are these: Vesicular stomatitis virus, HEK-293T. The data set is classed as cell-based, HEK293T.
Data set [11] is described as follows: as §3. The conditions noted are these: chlorocebus sabaeus, Vero cells; time 10 day. The method, boiled down:
as §4

Data set [12] is described as follows: Acute toxicity in ICR mouse assessed as animal death at 0.14 to 1.08 g/kg, ig and measured for 7 days. As to conditions: in vivo, po, 168 h, dose 0.14-1.08 g/Kg, time 7 day. In short, it runs like this: (§5)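 Outbred ICR mice, randomised into groups of 2. Each group got a single oral gavage dose of 1.08, […], 0.27 or 0.14 g/kg, given as a suspension in 10% DMSO in water at 0.1 mL/10 g. Controls received solvent only. Survival was recorded over 7 days.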

Data set [13] can be described thus: Acute toxicity in ig dosed ICR mouse. The data set is classed as organism-based. The conditions noted are these: in vivo, po. In short, it runs like this:
as §5

A short description of data set [14]: as §1. The data set is classed as cell-based, HEK-293T. The conditions noted are these: HEK293T cells. The method, boiled down: as §2
Data set [15] is described as follows: in vitro. The conditions noted are these: human, HEK293T cells.

Structures are written as SMILES. A value given as a limit tells only on which side of the number the result lay.

As to `CCCNC(=O)[C@@H]1O[C@H]1C(=O)N[C@@H](Cc1ccc(C)cc1)C(=O)N[C@H](C(=O)N1CCN(Cc2ccccc2)CC1)c1ccccc1`, the IC50 (usually the concentration needed to halve the response being measured) in data set [1] came out at 0.07 µM.
`CC1CCN(CCC(=O)O[C@@H]2C[C@@H]3CC[C@@]2(C)C3(C)C)CC1` [listing 1 of 2 here]: the IC50 in [2] came out at 0.3 µM; in [5] (vero, read-out: IC50), 2.2 µM; in [6] (Zaire ebolavirus, Vero, 240 h, read-out: IC50) it was 54.3 µM; in [7] it was 15.3 µM. In addition, the CC50 (usually the concentration at which the toxic effect on the cells reaches its halfway point) turned out to be 280 µM in data set [3] and 69.3 µM in data set [4].
As to `N#Cc1c(NCCN)nc(-c2ccccc2)c2c1CCCC2`, the IC50 was 24.4 µM in data set [8] and 6.2 µM in data set [9].
Consider `CC1(C)[C@H]2CC[C@]1(C)[C@H](OC(=O)CCN1CCCCC1)C2`, for which the IC50 in [10] was determined as 93 µM; in data set [5] (vero, read-out: IC50), 3.7 µM; in data set [6] (vero, read-out: IC50), 47.5 µM; in data set [7], 7.8 µM. Besides, the CC50 in data set [3] was determined as 290 µM. The CC50 at 240 h in data set [11] was 443 µM.
Take `CC1CCN(CCC(=O)O[C@@H]2C[C@@H]3CC[C@@]2(C)C3(C)C)CC1` [listing 2 of 2 here]: the CC50 in data set [3] worked out at 69.8 µM; in data set [4] it was 144 µM. Also, the IC50 in [5] (vero, read-out: IC50) is 5.7 µM; in [6] (vero, read-out: IC50), 64.7 µM.
With `CC1(C)[C@H]2CC[C@]1(C)[C@H](OC(=O)CCN1CCCCC1)C2.Cl`, the CC50 in data set [3] stood at 87 µM; in data set [4] it was 279 µM. In addition, the IC50 in data set [5] (vero, read-out: IC50) amounted to 18.1 µM; in data set [6] (vero, read-out: IC50), 9.1 µM. The Activity result in [12] is listed as “Non-Toxic”. Besides, the LD50 (as a rule, the dose at which mortality reaches 50%) in data set [13] is greater than 1000 mg/kg.
In the case of `CC1(C)[C@@H]2CC[C@@]1(C)/C(=N/CCO)C2`, the IC50 in data set [7] is 5.1 µM.
Regarding `CC1(C)[C@H]2CC[C@]1(C)[C@H](OC(=O)CCN1CCOCC1)C2`, the IC50 in data set [2] was 8.5 µM; in [10], 320 µM; in data set [5] (vero), “Not Active”; in [6] (vero) it was “Not Active”; in [7], 12.2 µM. In [14], this compound displayed a CC50 at 48 h of 305 µM. The CC50 at 240 h in [11] is 122 µM. For the same compound, the selectivity ratio in [15] was found to be 36.
As for `O=[N+]([O-])c1cc(S(=O)(=O)NCCN2CCOCC2)ccc1Sc1nnnn1-c1ccccc1`, the IC50 in [8] is 1.9 µM; in [9] it was 12.9 µM.
As for `CCN1CCN(CCC(=O)O[C@@H]2C[C@@H]3CC[C@@]2(C)C3(C)C)CC1`, the IC50 is 1.6 µM in data set [2]; 80.5 µM in data set [10]; 17.8 µM in data set [5] (Orthomarburgvirus, Popp, Vero, 240 h, read-out: IC50); “Not Active” in data set [6] (vero). Moreover, in [14], the CC50 at 48 h is 264 µM. In [11], the CC50 at 240 h stood at 19.2 µM.
As to `CN1CCN(CCC(=O)O[C@@H]2C[C@@H]3CC[C@@]2(C)C3(C)C)CC1`, the IC50 in data set [2] is 0.3 µM; in data set [10] it was 173 µM; in data set [5] (vero) it was “Not Active”; in data set [6] (vero), “Not Active”; in data set [7], 1.9 µM. The compound also came in with a CC50 at 48 h in [14] of 282 µM. The 50% cytotoxic concentration (CC50) at 240 h in data set [11] amounted to 61.4 µM. Also, in [15], the selectivity ratio is 870.
Consider `CCN(CC)CCCC(=O)O[C@@H]1C[C@@H]2CC[C@@]1(C)C2(C)C`, for which the IC50 in data set [2] is 0.3 µM; in [10] it was 195 µM. In addition, in data set [14], it took 166 µM to reach half-maximal cytotoxicity (CC50 at 48 h). Besides, the selectivity ratio in [15] came to 490.
Taken in the same sequence, the figures for `CC1(C)[C@H]2CC[C@]1(C)[C@H](OC(=O)CCN1CCCCCC1)C2` were 5.1 µM, 191 µM, 182 µM and 36.
On to `CC1(C)[C@H]2CC[C@]1(C)[C@H](OC(=O)CN1CCCCC1)C2`, for which the IC50 in data set [2] amounted to 15.7 µM; in data set [10], 122 µM. Moreover, in data set [14], the CC50 at 48 h was found to be 141 µM. Moreover, the selectivity ratio in [15] worked out at 9.
Consider `CCN1CCN(CC(=O)O[C@@H]2C[C@@H]3CC[C@@]2(C)C3(C)C)CC1`, for which the IC50 in data set [2] was determined as 1.6 µM; in data set [10] it was 264 µM. The compound also had a CC50 at 48 h in data set [14] of 130 µM. For the same compound, the selectivity ratio in [15] turned out to be 80.
With `CCOC(=O)N1CCN(CCCC(=O)O[C@@H]2C[C@@H]3CC[C@@]2(C)C3(C)C)CC1`, the IC50 in data set [2] was found to be 2.6 µM; in [10], 49.1 µM. Further, in data set [14], the CC50 at 48 h was 60.4 µM. In [15], the selectivity ratio was 23.
Taken in the same sequence, the figures for `CN1CCN(CC(=O)N[C@@H]2C[C@H]3CC[C@]2(C)C3(C)C)CC1` were 13.3 µM, 853 µM, 853 µM and 64.
